# Experimental data as given in ChEMBL document CHEMBL5150073, “Photocaged DNA-Binding Photosensitizer Enables Photocontrol of Nuclear Entry for Dual-Targeted Photodynamic Therapy” (J Med Chem, 2022).
# Activity calls are given as the source filed them. The calls are words filed in the database; no cut-off is given here.
# Columns and labels:
# [1] = Selectivity index, ratio of CC50 for photocytotoxicity against human HeLa cells irradiated with 480 nm 2.3 J/cm^2 light to CC50 for photocytotoxicity against human HeLa cells irradiated with 480 nm 2.3 J/cm^2 light and 8 J/cm^2 UV irradiation; assay type: functional
# Procedure, shortened: (§1)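 Cells (MCF7, A549, HeLa) incubated 1 h with compound (BB probes 0–32 μM, Br-DAPI 0–64 μM) and washed once. Light arms: 480 nm (15 min, 2.3 J cm⁻²) with or without UV (5 min, 8.0 J cm⁻²), or UV only; dark controls unilluminated. Cells kept overnight in growth medium, then MTT read 24 h post-treatment. CC50 taken relative to untreated cells. n = 3.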
# [2] = test system: MCF7; assay: Photocytotoxicity against human MCF7 cells assessed as cell death by measuring increase in green fluorescence at 4 uM incubated for 1 hr followed by washout and irradiated with 480 nm 2.3 J/cm^2 light for 15 mins with 48 J 780 nm 2P laser light for 30 seconds by cell viability imaging kit based assay; assay type: functional
# Procedure, shortened: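 MCF7 cells given compound at 4 μM. Illuminated with 480 nm light (15 min, 2.3 J cm⁻²) plus 780 nm two-photon laser (30 s, 48 J). Stained 2 h later with a live/dead imaging kit: green dead-cell stain (EGFP filter), blue total-cell stain (DAPI filter). n = 3.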
# [3] = Drug uptake in human MCF7 cells cultured as […] spheroids assessed as increase in green fluorescence in nuclear background at 10 uM incubated overnight under dark condition by DAPI filter based fluorescence analysis; assay type: ADME, cell-based; details: mcf7, 10 µM
# [4] = test system: MCF7; assay: Photocytotoxicity against human MCF7 cells assessed as reduction in cell viability incubated for 1 hr under dark condition followed by washout and measured after 24 hrs by MTT assay; assay type: functional; procedure, shortened: as §1
# [5] = test system: A549; assay: Selectivity index, ratio of CC50 for photocytotoxicity against human […] cells irradiated with 480 nm 2.3 J/cm^2 light to CC50 for photocytotoxicity against human A549 cells irradiated with 480 nm 2.3 J/cm^2 light and 8 J/cm^2 UV irradiation; assay type: functional; procedure, shortened: as §1
# [6] = Stability of compound in human HeLa cells assessed as esterase-mediated 3-bromo-2-(4-carbamimidoylphenyl)-1H-indole-6-carboxamidine release by measuring cyan fluorescence at 2 uM incubated for 1 hr followed by compound washout and further incubated for 1 hr on heated microscopic stage by DAPI filter based fluorescence analysis; assay type: ADME, cell-based
# Procedure, shortened: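 Cells incubated with compound (2 μM) for 1 h, washed once with PBS, then kept a further 1 h in the dark on a heated microscope stage. Nuclear cyan fluorescence imaged with the DAPI filter set at 0 h and 2 h time points.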
# [7] = test system: Calf thymus DNA; assay: Binding affinity to calf thymus DNA assessed as red shift in absorbance spectra at 20 uM by fluorescence based analysis; assay type: nucleic-acid assay; details: Bos taurus
# [8] = Photorelease activity in PBS at pH 7.4 assessed as 3-bromo-2-(4-carbamimidoylphenyl)-1H-indole-6-carboxamidine release by measuring time at when peak observed at 50 uM in presence of CT-DNA illuminated with 3.1 J/cm^2 480 nm illumination for 20 mins by RP-HPLC analysis; assay type: functional
# Procedure, shortened: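 Samples at 50 μM in PBS pH 7.4 were either kept 3 h at 37 °C in the dark or illuminated 20 min at 480 nm (450–495 nm filter, 3.1 J cm⁻²). Analysed by RP-HPLC on a C18 analytical column with absorbance at 345 nm; retention times recorded. n = 2 independent samples.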
# [9] = test system: MCF7; assay: Photocytotoxicity against human MCF7 cells cultured as […] spheroids assessed as cell death by measuring increase in green fluorescence at 10 uM incubated for 1 hr followed by washout and irradiation with 480 nm 2.3 J/cm^2 light for 15 mins with 8 J/cm^2 UV irradiation for 5 mins and incubated overnight by cell viability imaging kit based assay; assay type: functional
# Procedure, shortened: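 MCF7 spheroids (~300 μm) grown in ultralow-attachment plates. Compound added to medium at 10 μM final for 1 h, then illuminated: 480 nm (15 min, 2.3 J cm⁻²), 480 nm plus UV (5 min, 8.0 J cm⁻²), or UV only. After overnight incubation, stained with a live/dead imaging kit; dead-cell green mean intensity and spheroid diameter assessed.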
# [10] = test system: MCF7; assay: Photocytotoxicity against human MCF7 cells cultured as 3D spheroids assessed as fold reduction in diameter of tumor spheroid size at 10 uM incubated for 1 hr followed by washout and irradiation with 480 nm 2.3 J/cm^2 light for 15 mins with 8 J/cm^2 UV irradiation for 5 mins and incubated overnight by cell viability imaging kit based assay
# [11] = Selectivity index, ratio of CC50 for photocytotoxicity against human MCF7 cells irradiated with 480 nm 2.3 J/cm^2 light to CC50 for photocytotoxicity against human MCF7 cells irradiated with 480 nm 2.3 J/cm^2 light and 8 J/cm^2 UV irradiation; assay type: functional; procedure, shortened: as §1
# [12] = test system: Calf thymus DNA; assay: Binding affinity to calf thymus DNA assessed as reduction in absorbance spectra at 20 uM by fluorescence based analysis; assay type: nucleic-acid assay; details: Bos taurus
# [13] = Drug localization in mitochondria of human MCF7 cells assessed as increase in bright green fluorescence of wintergreen excitation at 2 uM incubated for 1 hr in dark by Mitotracker green dye based analysis; assay type: ADME; details: mcf7, 1 h
# [14] = Drug localization in cytosol of human MCF7 cells assessed as increase in bright green fluorescence of wintergreen excitation at 2 uM incubated for 1 hr in dark by EGFP filter based analysis; assay type: ADME, subcellular
# [15] = test system: DNA; assay: Induction of DNA (unknown origin) damage in PBS at pH 7.4 assessed as double strand breaks by measuring elimination of intact DNA at 10 uM irradiated with 480 nm 2.3 J/cm^2 light for 15 mins with 8 J/cm^2 UV irradiation for 5 mins by ethidium bromide staining based agarose gel electrophoresis; assay type: nucleic-acid assay; details: time 20.0 min
# Procedure, shortened: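 Plasmid dsDNA (70 ng pCMV-PARP1-3xFlag-WT, 7146 bp) in PBS pH 7.4 with compound at 10 μM. Illumination: 480 nm for 15 min (2.3 J cm⁻²), then UV 365 nm lamp for 5 min (8.0 J cm⁻²). Samples denatured, run on 1% agarose gel with ethidium bromide. n = 2.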
# [16] = test system: MCF7; assay: Photorelease activity in human MCF7 cells assessed as 3-bromo-2-(4-carbamimidoylphenyl)-1H-indole-6-carboxamidine release by measuring bright cyan fluorescence in nucleus at 3 uM incubated for 1 hr followed by illumination with 1.6 J/cm^2 for 10 mins by DAPI filter based analysis; assay type: ADME, cell-based; details: mcf7, 1.167 h, time 70 min
# Procedure, shortened: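 MCF7 cells given compound (3 μM) for 1 h, washed once with PBS, imaged. DAPI filter set (ex 350–405, em 415–470 nm) used for Br-DAPI cyan signal; EGFP filter set (ex 450–495, em 500–550 nm) used for WinterGreen green signal. Cells imaged dark, then after 480 nm illumination (10 min, 1.6 J cm⁻²).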
# [17] = Aqueous stability of the compound in PBS at pH 7.4 assessed as hydrolysis of carbamate to release 3-bromo-2-(4-carbamimidoylphenyl)-1H-indole-6-carboxamidine at 0.8 uM incubated for 3 hrs by fluorescence based analysis; assay type: physicochemical; details: buffer, pH 7.4, 3 h
# [18] = Photorelease ability in PBS at pH 7.4 assessed as 3-bromo-2-(4-carbamimidoylphenyl)-1H-indole-6-carboxamidine release by measuring change in emission spectra at 1 uM incubated in presence of CT-DNA and irradiated with 3.1 J/cm^2 mercury lamp light for 20 mins; assay type: functional
smiles,measurement,setting,value
CC1=CC(C)=[N+]2C1=C(COC(=O)/N=C(\N)c1ccc3c(Br)c(-c4ccc(C(=N)N)cc4)[nH]c3c1)c1c(C)cc(C)n1[B-]2(C)C,Ratio,[1],2.2
same,Activity,[2],Active
same,Drug uptake,[3],Active
same,CC50,[4],> 10 µM
same,Ratio,[5],17
same,Stability,[6],Stable
same,Activity,[7],Active
same,TIME,[8],0.533 h
same,Activity,[9],Active
same,Activity,[10],Active
same,Ratio,[11],8.5
same,Activity,[12],Active
same,Drug uptake,[13],Active
same,Drug uptake,[14],Active
same,Activity,[15],Active
same,Drug metabolism,[16],Metabolite_Detected
same,Stability,[17],Stable
same,Drug metabolism,[18],Metabolite detected
